Assay results: ChEMBL document CHEMBL1141693, “Discovery of benzoylpiperazines as a novel class of potent and selective GlyT1 inhibitors” (Bioorg Med Chem Lett, 2008)
≈ marks a conversion by molar mass, not a printed value.

How the values were obtained:
[1] = species: Homo sapiens; test: Selectivity ratio of IC50 for human glycine transporter 2 to IC50 for human glycine transporter 1
In short: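 [³H]-glycine uptake inhibition in cells transfected with human GlyT1 or human GlyT2 cDNA. Each EC50 is the average of at least two independent experiments. Selectivity is the ratio of GlyT2 EC50 to GlyT1 EC50.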

[2] = target: T1, Sodium- and chloride-dependent glycine transporter 1 (Homo sapiens, UniProt P48067); test: Inhibition of [3H]glycine uptake at human glycine transporter 1 expressed in CHO cells by scintillation counter; format: cell-based
T1 sequence (P48067 whole entry): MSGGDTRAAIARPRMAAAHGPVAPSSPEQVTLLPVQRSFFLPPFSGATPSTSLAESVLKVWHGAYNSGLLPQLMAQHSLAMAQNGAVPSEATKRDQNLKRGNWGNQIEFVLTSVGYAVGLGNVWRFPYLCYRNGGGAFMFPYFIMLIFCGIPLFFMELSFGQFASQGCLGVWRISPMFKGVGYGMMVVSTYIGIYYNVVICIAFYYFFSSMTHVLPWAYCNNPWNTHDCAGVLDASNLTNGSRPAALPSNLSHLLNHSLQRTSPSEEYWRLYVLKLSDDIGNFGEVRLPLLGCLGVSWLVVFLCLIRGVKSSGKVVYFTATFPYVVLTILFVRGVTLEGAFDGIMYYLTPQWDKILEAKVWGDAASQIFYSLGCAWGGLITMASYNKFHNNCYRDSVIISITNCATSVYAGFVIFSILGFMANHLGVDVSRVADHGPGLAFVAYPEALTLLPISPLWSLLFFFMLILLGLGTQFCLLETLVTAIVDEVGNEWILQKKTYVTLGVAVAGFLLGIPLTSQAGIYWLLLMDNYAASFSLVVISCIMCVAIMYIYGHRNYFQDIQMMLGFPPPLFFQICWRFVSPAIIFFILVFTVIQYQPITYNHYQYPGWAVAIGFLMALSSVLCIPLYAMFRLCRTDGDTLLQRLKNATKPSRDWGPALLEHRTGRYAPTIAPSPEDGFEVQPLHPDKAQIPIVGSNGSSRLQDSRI

[3] = Membrane permeability by PAMPA; format: ADME; conditions: read-out: permeability
In short: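 PAMPA artificial-membrane permeation, reported as the permeation constant Pe in 10^-6 cm/s.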

[4] = target: T2, Sodium- and chloride-dependent glycine transporter 2 (Homo sapiens, UniProt Q9Y345); test: Inhibition of [3H]glycine uptake at human glycine transporter 2 expressed in CHO cells by scintillation counter; format: cell-based
T2 sequence (Q9Y345 whole entry): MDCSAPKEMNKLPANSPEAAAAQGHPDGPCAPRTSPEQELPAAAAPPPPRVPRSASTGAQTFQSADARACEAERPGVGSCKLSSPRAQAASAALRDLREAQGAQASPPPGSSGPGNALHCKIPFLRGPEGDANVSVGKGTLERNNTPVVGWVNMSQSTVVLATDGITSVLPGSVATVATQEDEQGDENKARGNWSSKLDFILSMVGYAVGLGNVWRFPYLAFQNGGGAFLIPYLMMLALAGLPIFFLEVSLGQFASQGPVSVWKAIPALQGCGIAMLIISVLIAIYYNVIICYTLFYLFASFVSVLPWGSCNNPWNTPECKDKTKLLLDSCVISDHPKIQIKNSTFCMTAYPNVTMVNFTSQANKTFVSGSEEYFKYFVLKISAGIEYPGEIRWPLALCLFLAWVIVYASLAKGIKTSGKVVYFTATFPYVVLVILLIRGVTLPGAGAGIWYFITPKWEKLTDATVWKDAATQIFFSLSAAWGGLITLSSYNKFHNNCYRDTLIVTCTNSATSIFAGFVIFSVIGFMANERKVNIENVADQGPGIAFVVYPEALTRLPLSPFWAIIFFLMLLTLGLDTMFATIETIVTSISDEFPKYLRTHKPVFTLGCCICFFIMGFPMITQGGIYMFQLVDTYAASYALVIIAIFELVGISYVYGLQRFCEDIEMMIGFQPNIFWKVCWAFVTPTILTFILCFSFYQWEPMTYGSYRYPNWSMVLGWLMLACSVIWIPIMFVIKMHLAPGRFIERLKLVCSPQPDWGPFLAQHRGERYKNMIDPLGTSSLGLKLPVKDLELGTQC
In short: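 [³H]-glycine uptake inhibition in cells transfected with human GlyT2 cDNA. EC50 is the average of at least two independent experiments.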

[5] = Aqueous solubility in phosphate buffer at pH 6.5 by lyophilization solubility assay; format: physicochemical
In short: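 Aqueous solubility was measured at pH 6.5 in a lyophilization solubility assay.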

[6] = tested on: Liver microsomes; test: Metabolic stability in human liver microsomes assessed as intrinsic clearance per […] of protein; format: ADME, Microsome
In short: (§1)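 Intrinsic clearance measured in liver microsomes from rat, mouse or human, expressed per mg microsomal protein.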

[7] = Metabolic stability in mouse liver microsomes assessed as intrinsic clearance per […] of protein; format: ADME, Microsome; in short: as §1
[8] = tested on: Liver microsomes; test: Metabolic stability in rat liver microsomes assessed as intrinsic clearance per […] of protein; format: ADME, Microsome; in short: as §1

| Compound | EC50 [2] | EC50 [4] | other results |
| --- | --- | --- | --- |
| O=C(c1cc([N+](=O)[O-])ccc1N1CCOCC1)N1CCN(c2ccc(C(F)(F)F)cc2F)CC1 | 41 nM | 29 µM | – |
| CC(C)Oc1ccc(S(C)(=O)=O)cc1C(=O)N1CCN(c2ccc(C(F)(F)F)cc2)CC1 | 82 nM | – | clearance [7]: 0 µL/min/mg; solubility [5]: 62 µg/mL (≈ 132 µM); clearance [6]: 0 µL/min/mg |
| CC(=O)c1ccc(N2CCN(C(=O)c3cccc([N+](=O)[O-])c3)CC2)c(F)c1 | 32000 nM | 24.5 µM | – |
| CNc1ccc([N+](=O)[O-])cc1C(=O)N1CCN(c2ccc(C(C)=O)cc2F)CC1 | 1900 nM | 1.4 µM | – |
| CC(=O)c1ccc(N2CCN(C(=O)c3cc(S(C)(=O)=O)ccc3SC(C)C)CC2)c(F)c1 | 15 nM | > 30 µM | – |
| CC(=O)c1ccc(N2CCN(C(=O)c3cc(C)ccc3N3CCOCC3)CC2)c(F)c1 | > 30000 nM | > 30 µM | – |
| O=C(c1cc([N+](=O)[O-])ccc1N1CCOCC1)N1CCN(c2ccc(C(F)(F)F)c(F)c2)CC1 | 37 nM | 15 µM | – |
| Cc1ccc(N2CCN(C(=O)c3cc([N+](=O)[O-])ccc3N3CCOCC3)CC2)cc1 | 2900 nM | 7.7 µM | – |
| O=C(c1cc([N+](=O)[O-])ccc1N1CCOCC1)N1CCN(c2cccc(Cl)c2)CC1 | 700 nM | 3.1 µM | – |
| COc1cccc(N2CCN(C(=O)c3cc([N+](=O)[O-])ccc3N3CCOCC3)CC2)c1 | 530 nM | 8.3 µM | – |
| COc1ccccc1N1CCN(C(=O)c2cc([N+](=O)[O-])ccc2N2CCOCC2)CC1 | > 10000 nM | 13.4 µM | – |
| O=C(c1cc([N+](=O)[O-])ccc1N1CCOCC1)N1CCN(c2cccc(C(F)(F)F)c2)CC1 | 400 nM | 0.3 µM | – |
| CS(=O)(=O)c1ccc(N2CCOCC2)c(C(=O)N2CCN(c3ccc(C(F)(F)F)cc3)CC2)c1 | 45 nM | – | clearance [7]: 15 µL/min/mg; solubility [5]: 3 µg/mL (≈ 6.03 µM); clearance [6]: 10 µL/min/mg |
| CC(=O)c1ccc(N2CCN(C(=O)c3cc(C#N)ccc3N3CCOCC3)CC2)c(F)c1 | 180 nM | 13 µM | Ratio EC50 [1]: 72; Papp [3]: 6.1 ×10⁻⁶ cm/s; solubility [5]: < 1 µg/mL; clearance [6]: 31 µL/min/mg; clearance [8]: 53 µL/min/mg |
| CC(=O)c1ccc(N2CCN(C(=O)c3cc(S(=O)(=O)Cc4ccccc4)ccc3N3CCOCC3)CC2)c(F)c1 | > 30000 nM | > 30 µM | – |
| CC(=O)c1ccc(N2CCN(C(=O)c3cc([N+](=O)[O-])ccc3NCC3CCCCC3)CC2)c(F)c1 | > 10000 nM | – | – |
| CS(=O)(=O)c1ccc(N2CCN(C(=O)c3cc([N+](=O)[O-])ccc3N3CCOCC3)CC2)cc1 | 110 nM | 2.1 µM | – |
| O=C(c1cc([N+](=O)[O-])ccc1N1CCOCC1)N1CCN(c2ccc(C(F)(F)F)c(Cl)n2)CC1 | 33 nM | 24 µM | – |
| O=C(c1cc([N+](=O)[O-])ccc1N1CCOCC1)N1CCN(c2ncc(C(F)(F)F)cc2Cl)CC1 | 47 nM | > 30 µM | – |
| CC(=O)c1ccc(N2CCN(C(=O)c3cc([N+](=O)[O-])ccc3NC3CCCCC3)CC2)c(F)c1 | 2 nM | 8.5 µM | – |
| Cc1cccc(N2CCN(C(=O)c3cc([N+](=O)[O-])ccc3N3CCOCC3)CC2)c1 | 1100 nM | 4 µM | – |
| CS(=O)(=O)c1ccc(N2CCN(C(=O)c3cc([N+](=O)[O-])ccc3N3CCOCC3)CC2)c(F)c1 | 40 nM | > 30 µM | – |

The next lines start with results.

| EC50 [2] | EC50 [4] | Compound | other results |
| --- | --- | --- | --- |
| 120 nM | > 30 µM | CC(=O)c1ccc(N2CCN(C(=O)c3cc(S(N)(=O)=O)ccc3N3CCOCC3)CC2)c(F)c1 | Ratio EC50 [1]: > 250; Papp [3]: 3.3 ×10⁻⁶ cm/s; solubility [5]: 308 µg/mL (≈ 628 µM); clearance [6]: 31 µL/min/mg |
| 30 nM | 4.3 µM | N#Cc1ccc(N2CCN(C(=O)c3cc([N+](=O)[O-])ccc3N3CCOCC3)CC2)c(F)c1 | – |
| 15 nM | > 30 µM | N#Cc1cc(C(F)(F)F)ccc1N1CCN(C(=O)c2cc([N+](=O)[O-])ccc2N2CCOCC2)CC1 | – |
| 2 nM | 10 µM | CC(=O)c1ccc(N2CCN(C(=O)c3cc([N+](=O)[O-])ccc3NC(C)C)CC2)c(F)c1 | – |
| > 30000 nM | – | CC(=O)c1ccc(N2CCN(C(=O)c3ccccc3N3CCOCC3)CC2)c(F)c1 | – |
| 500 nM | 2 µM | CC(=O)c1ccc(N2CCN(C(=O)c3cc([N+](=O)[O-])ccc3N(C)C)CC2)c(F)c1 | – |
| 310 nM | 1.17 µM | O=C(c1cc([N+](=O)[O-])ccc1N1CCOCC1)N1CCN(c2ccc(Cl)cc2)CC1 | – |
| 78 nM | 1.1 µM | N#Cc1ccc(N2CCN(C(=O)c3cc([N+](=O)[O-])ccc3N3CCOCC3)CC2)cc1 | – |
| 1400 nM | 11.2 µM | O=C(c1cc([N+](=O)[O-])ccc1N1CCOCC1)N1CCN(c2ccccc2Cl)CC1 | – |
| 7100 nM | > 30 µM | O=C(c1cc([N+](=O)[O-])ccc1N1CCOCC1)N1CCN(c2ccccc2C(F)(F)F)CC1 | – |
| 1 nM | 4 µM | CC(=O)c1ccc(N2CCN(C(=O)c3cc([N+](=O)[O-])ccc3N3CCCCC3)CC2)c(F)c1 | – |
| 100 nM | > 30 µM | CNS(=O)(=O)c1ccc(N2CCOCC2)c(C(=O)N2CCN(c3ccc(C(C)=O)cc3F)CC2)c1 | Ratio EC50 [1]: > 300; Papp [3]: 5.3 ×10⁻⁶ cm/s; solubility [5]: 30 µg/mL (≈ 59.5 µM); clearance [6]: 43 µL/min/mg; clearance [8]: 106 µL/min/mg |
| > 10000 nM | 14.2 µM | Cc1ccccc1N1CCN(C(=O)c2cc([N+](=O)[O-])ccc2N2CCOCC2)CC1 | – |
| 26000 nM | 11 µM | CC(=O)c1ccc(N2CCN(C(=O)c3cc(C(F)(F)F)ccc3N3CCOCC3)CC2)c(F)c1 | Ratio EC50 [1]: 0.4 |
| > 30000 nM | 5.1 µM | CC(=O)c1ccc(N2CCN(C(=O)c3cc(Br)ccc3N3CCOCC3)CC2)c(F)c1 | Ratio EC50 [1]: < 0.2 |
| 1300 nM | 11.4 µM | COc1ccc(N2CCN(C(=O)c3cc([N+](=O)[O-])ccc3N3CCOCC3)CC2)cc1 | – |
| > 30000 nM | > 30 µM | CC(=O)c1ccc(N2CCN(C(=O)c3cc(N)ccc3N3CCOCC3)CC2)c(F)c1 | – |
| 15 nM | 4.8 µM | CC(=O)c1ccc(N2CCN(C(=O)c3cc([N+](=O)[O-])ccc3N3CCOCC3)CC2)c(F)c1 | Ratio EC50 [1]: 320; Papp [3]: 4.7 ×10⁻⁶ cm/s; solubility [5]: 9 µg/mL (≈ 19.7 µM); clearance [6]: 35 µL/min/mg; clearance [8]: 106 µL/min/mg |
| 39 nM | > 30 µM | CC(=O)c1ccc(N2CCN(C(=O)c3cc(S(C)(=O)=O)ccc3OC(C)C)CC2)c(F)c1 | – |
| 1600 nM | > 30 µM | CCCS(=O)(=O)c1ccc(N2CCOCC2)c(C(=O)N2CCN(c3ccc(C(C)=O)cc3F)CC2)c1 | – |
| 100 nM | 3.3 µM | O=C(c1cc([N+](=O)[O-])ccc1N1CCOCC1)N1CCN(c2ccc(C(F)(F)F)cc2)CC1 | – |
| > 10000 nM | 3.3 µM | CC(=O)c1ccc(N2CCN(C(=O)c3cc([N+](=O)[O-])ccc3N)CC2)c(F)c1 | – |
